For 167 variants, yeast fitness results are on record in the RNAGym collection of RNA variant scans (doi:10.1126/science.aae0568).

To fix the notation:
B1: tRNA (parent)
chain: GUUCCGUUGGCGUAAUGGUAACGCGUCUCCCUCCUAAGGAGAAGACUGCGGGUUCGAGUCCCGUACGGAACG

Variants at the floor of the assay were thinned out.

The data set covers variants of B1. Put plainly: yeast fitness relative to wild type (ratio to wild type); higher = fitter; tRNA-Arg(CCU), competitive growth, 37 C, YPD. Summed up: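 Amplicons of the tRNA-Arg(CCU) gene were sequenced, 100-nucleotide paired-end, from the start population and from each end population of a pooled yeast competition. The competition, in six parallel replicates, lasted 24 hours in YPD at 37°C. Fitness relative to wild type was calculated from changes in genotype frequencies. Genotypes had to have ≥ 100 starting reads, and estimates < 0.5 were set to 0.5.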
Consider A14C C24U C29U A40U G68U, for which the yeast fitness is at most 0.5.

For the variant A14G A20C A40C A45G C46A, the yeast fitness is at most 0.5.

A14G A15C G51C C61G: the yeast fitness was at most 0.5. To A14C G18A C22G C49A U59C A69G belongs at most 0.5; to A14C C34U G39C, 0.625.

For the variant A14G A15C A37C C46A A69U, the yeast fitness was at most 0.5.

As for A14C U19G U32A G52C, the yeast fitness is at most 0.5. To A14G A15G U54C belongs 0.569. To A14C U19G C31G C33U A42G G48A G52A belongs at most 0.5; to A14G A15U U32G C34G U47C G63C, at most 0.5; to A14C C29G, at most 0.5. In the case of A14G A20C C46G, the yeast fitness came to 0.635. Take A14C C34U G39C C55U G56C: the yeast fitness is at most 0.5. For the variant A14C U54A U59C C61G, the yeast fitness is at most 0.5.

As to A14C C30U G41C A69U, the yeast fitness is at most 0.5.

For the variant A14C G56C, the yeast fitness was found to be 0.567. Take A14C C31U A36U: the yeast fitness is 0.631. A14C U16G A21G A70U: the yeast fitness is at most 0.5. To A14C C29U A36G A45U belongs 0.543; to A14C G44A C46A G52A C66U, at most 0.5.

A14C G51C U59G: the yeast fitness is at most 0.5. Turning to A14C C49U, the yeast fitness turned out to be 0.715. To A14C C34G C49A C61U belongs at most 0.5; to A14C G17C C60U, at most 0.5; to A14C G17C C31U A37C, 0.577. To A14C C30A C31G belongs at most 0.5; to A14G A15U G50U U64G, 0.542; to A14C C27A C31A, 0.588. To A14C C34A belongs 0.565; to A14C U47C C66U, at most 0.5; to A14C C24U U26A G52C, at most 0.5.

Consider A14C C24U C31G A36U, for which the yeast fitness worked out at 0.664. Turning to A14C G17C U26A G41C, the yeast fitness is at most 0.5. To A14C C55U belongs 0.645; to A14C C55G, 0.827; to A14C G25A C29G C46G C61A, 0.569.

As for A14C G18C U28A C30G A43G A57G C60U A65C G67U, the yeast fitness is 0.557. As to A14C C24U, the yeast fitness was found to be 0.666. As to A14C U19C C34U G39C G51C, the yeast fitness is at most 0.5.

On to A14C U16A G63A, for which the yeast fitness was at most 0.5. To A14C C24U A57G C60U G68C belongs at most 0.5; to A14C U28A U59G A65U, at most 0.5; to A14C C31G C62A A65U C66U, 0.506. To A14C U16A A21C G56A belongs at most 0.5. To A14G A21C A65C belongs 0.539; to A14C C27U C55G A70U, 0.613; to A14G A20U C29G C33U, 0.543. On to A14G A15U U53C A69U, for which the yeast fitness worked out at 0.599. To A14C U16A C66U belongs at most 0.5; to A14C C29U C33G, 0.527. A14C C34G A43U C62A: the yeast fitness amounted to 0.716. In the case of A14C G25C C66U, the yeast fitness turned out to be 0.531.

As to A14G A15U G25C U54A, the yeast fitness is at most 0.5.

Consider A14C C30A A69U, for which the yeast fitness was at most 0.5. To A14C C30U G58A belongs at most 0.5; to A14C C30U A37C C62A, 0.693. Take A14C C31G A43C G51A: the yeast fitness was at most 0.5. A14C C33U: the yeast fitness was 0.64.

Consider A14C C27U C46U A70G, for which the yeast fitness is at most 0.5. A14C U32G U47C C55G: the yeast fitness is at most 0.5.

On to A14C C30A, for which the yeast fitness was 0.576. As to A14C C30G, the yeast fitness was determined as 0.508. To A14C C30U belongs 0.622; to A14C U32G A45G U64C, at most 0.5; to A14G A21C C30G A57G, at most 0.5.

As for A14G A21C C30G A57U, the yeast fitness was at most 0.5. To A14C U16C C62U A65U belongs at most 0.5; to A14C U16A U26C C66U A69C, at most 0.5; to A14C G25A A40C C46U, at most 0.5. To A14C G48C belongs 0.658. To A14C G18A G67U belongs at most 0.5.

A14C U16C G51C G58A C60A: the yeast fitness is at most 0.5. Take A14G A15C A69C A70G: the yeast fitness is 0.618. To A14C C29U A36G A45U A70U belongs at most 0.5; to A14C C29U A36G A45U A70G, 0.548; to A14C C31U A36U C55G, at most 0.5. To A14C C30A C31U A36U belongs at most 0.5; to A14G A20C C33A A70G, at most 0.5. To A14C G25C G48A belongs 0.608; to A14C G25C U47A G63C, 0.678; to A14C G18C, 0.542. For the variant A14C G18A G48A C60G, the yeast fitness is 0.558. On to A14C U19A A20C, for which the yeast fitness is at most 0.5.

For A14C G17C G18A G23C A57C, the yeast fitness is at most 0.5.

For A14C G23A C29U U35C G48A, the yeast fitness is at most 0.5. To A14C G18A A42G C46A belongs at most 0.5; to A14G A15U C34U, 0.505; to A14C G18C A65U G68C, at most 0.5. A14C G25C G52A C66U: the yeast fitness was at most 0.5.

In the case of A14C U28A U53G, the yeast fitness turned out to be 0.57. For A14C C60G A70U, the yeast fitness was at most 0.5.

As to A14G A20C A36U G39C, the yeast fitness was at most 0.5. To A14C C27G A69U belongs 0.561; to A14G A21C A36C A43U, at most 0.5; to A14C G18C G56A, at most 0.5. In the case of A14C G17A G68A, the yeast fitness was 0.522. For A14G A15C C30U G56C A69C, the yeast fitness was at most 0.5. To A14C C49U U64A belongs 0.556. Consider A14C G18C C29U A65C, for which the yeast fitness is at most 0.5. Take A14C U19A U59C A69G: the yeast fitness came to 0.652. To A14G A15U G25C C49U belongs 0.619; to A14C C61U C66G, 0.522. A14C U16C C61U: the yeast fitness was at most 0.5. To A14C G25A belongs 0.889; to A14C G25C, 0.583; to A14C C46U G67C, 0.589. To A14C G25A C33G A36U A45G G52C belongs at most 0.5; to A14G A15C C46A U64G A65U, at most 0.5. Take A14C C27G C46G A65G C66U: the yeast fitness is at most 0.5.

On to A14C C34U A37G, for which the yeast fitness came out at 0.507. To A14C U16A U54A G58C belongs at most 0.5; to A14G A21C C30G, at most 0.5; to A14C C34G A43U G48A, at most 0.5.

With A14G A15C C24G A45G, the yeast fitness is at most 0.5. To A14C C24U C31U U53C C61G belongs at most 0.5; to A14C C30G A37G A45G U59C G67C, at most 0.5. For A14C G18A C22G A57U C61G, the yeast fitness was at most 0.5. On to A14C C30A C66U A70G, for which the yeast fitness is 0.622.

Regarding A14C C27G C46G C55G, the yeast fitness is at most 0.5. To A14C C33G A42C G48A C60U belongs at most 0.5; to A14C U28C, 0.606; to A14C U28G, 0.625.

In the case of A14C U16C G44A U54C C61U A69C, the yeast fitness was at most 0.5. To A14C C29U C31U A36G A45U A70G belongs at most 0.5. To A14C C24U C31U A40U G44A belongs at most 0.5. Turning to A14C G25A A37U A42G, the yeast fitness is at most 0.5.

With A14C C46U, the yeast fitness was 0.915.

For A14C C46A, the yeast fitness was determined as 0.641. To A14C G17C belongs 0.622; to A14C C33G G44A C49A C55A, at most 0.5. In the case of A14G A20C C30U C66U, the yeast fitness is at most 0.5. Turning to A14G A15C U26A G48C C49U U59C, the yeast fitness was at most 0.5. Consider A14C C34G A57U, for which the yeast fitness was 0.518. To A14C C27U C31U C33A G67C belongs 0.541; to A14G A15G U32A, at most 0.5.

For A14C C31U, the yeast fitness was found to be 0.706. To A14G A20C G67C belongs 0.534. On to A14G A20U A36U G51C G52C C60U G67A, for which the yeast fitness was at most 0.5. In the case of A14C G44C A70C, the yeast fitness was determined as 0.56. Turning to A14C G58A, the yeast fitness came to 0.868. In the case of A14C G68U, the yeast fitness came out at 0.583. To A14C U19A A21G C31U belongs at most 0.5. Consider A14C G25C C27G C34U U35A G38A C66U, for which the yeast fitness is at most 0.5. To A14G A15C U35C C46A A69U belongs at most 0.5; to A14C G17A G23A C29G A42C G56A C62U, at most 0.5. To A14C U19C C27A A43G belongs at most 0.5. To A14G A15G A37U C55U belongs at most 0.5; to A14C U64C, 0.935. On to A14C U28A U54C G56C G58A, for which the yeast fitness was at most 0.5. To A14C C27G C46G belongs 0.619; to A14C U26C U54C C55G C61A, at most 0.5; to A14C C62G C66U, at most 0.5.

On to A14C U53C, for which the yeast fitness is 0.713. Take A14C U47C A57C: the yeast fitness was at most 0.5. On to A14G A21C A36C A43U G67U, for which the yeast fitness was at most 0.5. To A14C C60G C66U G68A belongs at most 0.5; to A14C U54A, 0.528; to A14C C62G, 0.599.

Take A14G A20C C60U: the yeast fitness is at most 0.5. To A14C U53A A65C A70G belongs 0.587. As to A14G A15C U26C U35G C49G, the yeast fitness is at most 0.5. To A14C C24U U35C C55U belongs at most 0.5. To A14C U26A C34U C55G belongs 0.519; to A14C C24U A36G, 0.591. To A14C C33A G41U C49U C66U belongs at most 0.5; to A14G A20G A69C, 0.528; to A14C C24G G39A A43G, at most 0.5.
